Assay results from paper PMC3536955 (Osteoporosis International, 2012).

Tests used:
Format in all cases: in vivo, postmenopausal Japanese women
[1] = test system: Serum cross-linked N-telopeptide of type I collagen (NTX); assay: Bone resorption marker serum NTX; conditions: n = 10
Method in brief: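 Serum NTX was measured by ELISA (inter-assay CV 6.9–11.1 %), with all of a participant's samples run together. The trial was a placebo-controlled, double-blind, single-centre study in postmenopausal women aged 60–79 y, each given one s.c. injection after 0800 h baseline sampling. Blood was taken at 15–720 min and on mornings of days 2–15. Baseline median and follow-up distribution were tabulated.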

[2] = Pharmacokinetics: plasma teriparatide acetate concentration
Method in brief: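 Plasma was sampled before and at 15, 30, 45, 60, 90, 120, 180, 240, 360 and 720 min after one s.c. injection at 0800 h in postmenopausal women. Drug was assayed with a rat PTH IRMA kit (range 10 to 1,000 pg/mL). Cmax, AUClast, AUCinf, Tmax and T1/2 were derived for active-dose recipients only. Concentrations are given as mean ± SD.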

[3] = Safety: adverse events after injection
Method in brief: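 Adverse events were recorded after a single s.c. injection of drug or identical-looking placebo in a randomised, double-blind study of postmenopausal women aged 60–79 y, with 10 per group. Events and abnormal laboratory changes were coded by MedDRA/J version 9.0 by system organ class and preferred term, and classified as adverse drug reactions where applicable. Follow-up lasted until day 15.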

osteocalcin = assay: Bone formation marker serum osteocalcin; conditions: n = 10
Method in brief: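 Women aged 60–79 y were randomised double-blind to placebo or one s.c. injection at 0800 h, given after baseline blood. Serum was sampled 15–720 min post-dose, then each morning on days 2, 4, 6, 8, 11, 13 and 15. Osteocalcin was measured by BGP-IRMA (inter-assay CV 4.7–7.6 %), in a single batch per participant. Values were summarised as baseline median and follow-up distribution.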

[4] = 4 to 15 days, 28.2 μg single s.c.
[5] = 4 to 15 days, 56.5 μg single s.c.

For `CC[C@H](C)[C@H](NC(=O)[C@H](CCC(=O)O)NC(=O)[C@H](CO)NC(=O)[C@@H](NC(=O)[C@@H](N)CO)C(C)C)C(=O)N[C@@H](CCC(N)=O)C(=O)N[C@@H](CC(C)C)C(=O)N[C@@H](CCSC)C(=O)N[C@@H](Cc1cnc[nH]1)C(=O)N[C@@H](CC(N)=O)C(=O)N[C@@H](CC(C)C)C(=O)NCC(=O)N[C@@H](CCCCN)C(=O)N[C@@H](Cc1cnc[nH]1)C(=O)N[C@@H](CC(C)C)C(=O)N[C@@H](CC(N)=O)C(=O)N[C@@H](CO)C(=O)N[C@@H](CCSC)C(=O)N[C@@H](CCC(=O)O)C(=O)N[C@@H](CCCN=C(N)N)C(=O)N[C@H](C(=O)N[C@@H](CCC(=O)O)C(=O)N[C@@H](Cc1c[nH]c2ccccc12)C(=O)N[C@@H](CC(C)C)C(=O)N[C@@H](CCCN=C(N)N)C(=O)N[C@@H](CCCCN)C(=O)N[C@@H](CCCCN)C(=O)N[C@@H](CC(C)C)C(=O)N[C@@H](CCC(N)=O)C(=O)N[C@@H](CC(=O)O)C(=O)N[C@H](C(=O)N[C@@H](Cc1cnc[nH]1)C(=O)N[C@@H](CC(N)=O)C(=O)N[C@@H](Cc1ccccc1)C(=O)O)C(C)C)C(C)C` [teriparatide], the “Serum NTX, Max” value ([1]; 2 to 24 h, 28.2 μg single s.c.) was 21.7 nM BCE/L, the “Serum NTX, Median” value ([1]; 2 to 24 h, 28.2 μg single s.c.) was 14.2 nM BCE/L and the “Serum NTX, Min” value ([1]; 2 to 24 h, 28.2 μg single s.c.) was 9.2 nM BCE/L. For the same compound, the “Serum NTX, Max” value ([1]; 2 to 24 h, 56.5 μg single s.c.) was 27.7 nM BCE/L, the “Serum NTX, Median” value ([1]; 2 to 24 h, 56.5 μg single s.c.) was 13.8 nM BCE/L and the “Serum NTX, Min” value ([1]; 2 to 24 h, 56.5 μg single s.c.) was 7.2 nM BCE/L. The “Serum NTX, Max” value [1, 4] was 20.4 nM BCE/L, the “Serum NTX, Median” value [1, 4] was 13.2 nM BCE/L and the “Serum NTX, Min” value [1, 4] was 7.2 nM BCE/L. For the same compound, the “Serum NTX, Max” value [1, 5] was 20.6 nM BCE/L, the “Serum NTX, Median” value [1, 5] was 10.7 nM BCE/L and the “Serum NTX, Min” value [1, 5] was 7.5 nM BCE/L. It also gave a Tmax ([2]; female, human, sc) of 1 h, an AUC(0-inf) ([2]; female, human, sc, 28.2 ug) of 0.468 ng·h/mL and an AUC(0-inf) ([2]; female, human, sc, 56.5 ug) of 0.879 ng·h/mL. For the same compound, the AUC(0-t) ([2]; female, human, sc, 56.5 ug) was 0.832 ng·h/mL, the “time after injection at which teriparatide concentration disappeared” value ([2]; single s.c. injection 28.2 or 56.5 μg) was 6 h and the Any adverse event ([3]; 28.2 μg single s.c., n = 10) was 10 (100) n (%). The Decreased appetite ([3]; 28.2 μg single s.c., n = 10) was 1 (10) n (%), the Decreased blood pressure ([3]; 28.2 μg single s.c., n = 10) was 1 (10) n (%) and the Erythema ([3]; 28.2 μg single s.c., n = 10) was 1 (10) n (%). For the same compound, the Muscle spasms ([3]; 28.2 μg single s.c., n = 10) was 1 (10) n (%), the Palpitations ([3]; 28.2 μg single s.c., n = 10) was 1 (10) n (%) and the Positional vertigo ([3]; 28.2 μg single s.c., n = 10) was 1 (10) n (%). The Rhinorrhea ([3]; 28.2 μg single s.c., n = 10) was 1 (10) n (%), the Somnolence ([3]; 28.2 μg single s.c., n = 10) was 1 (10) n (%) and the Vomiting ([3]; 28.2 μg single s.c., n = 10) was 1 (10) n (%). For the same compound, the Any adverse event ([3]; 56.5 μg single s.c., n = 10) was 10 (100) n (%), the Conjunctival hyperemia ([3]; 56.5 μg single s.c., n = 10) was 1 (10) n (%) and the Decreased appetite ([3]; 56.5 μg single s.c., n = 10) was 1 (10) n (%). For the same compound, the Eye pain ([3]; 56.5 μg single s.c., n = 10) was 1 (10) n (%), the Headache ([3]; 56.5 μg single s.c., n = 10) was 3 (30) n (%) and the Hot flashes ([3]; 56.5 μg single s.c., n = 10) was 1 (10) n (%). For the same compound, the Nasopharyngitis ([3]; 56.5 μg single s.c., n = 10) was 1 (10) n (%), the Nausea ([3]; 56.5 μg single s.c., n = 10) was 1 (10) n (%) and the Pharynx discomfort ([3]; 56.5 μg single s.c., n = 10) was 1 (10) n (%). The Rhinorrhea ([3]; 56.5 μg single s.c., n = 10) was 1 (10) n (%), the Somnolence ([3]; 56.5 μg single s.c., n = 10) was 5 (50) n (%) and the Vomiting ([3]; 56.5 μg single s.c., n = 10) was 1 (10) n (%). The “severity and outcome of ADRs” value ([3]; 28.2 and 56.5 μg groups, most ADRs) was “mild and resolved without intervention”, the “changes in laboratory values before or after administration” value ([3]; throughout the study duration) was “no significant changes” and the “Serum osteocalcin, Max” value (osteocalcin; 2 to 24 h, 28.2 μg single s.c.) was 12.7 ng/mL. The “Serum osteocalcin, Median” value (osteocalcin; 2 to 24 h, 28.2 μg single s.c.) was 7.6 ng/mL, the “Serum osteocalcin, Min” value (osteocalcin; 2 to 24 h, 28.2 μg single s.c.) was 4.6 ng/mL and the “Serum osteocalcin, Max” value (osteocalcin; 2 to 24 h, 56.5 μg single s.c.) was 16.7 ng/mL. The “Serum osteocalcin, Median” value (osteocalcin; 2 to 24 h, 56.5 μg single s.c.) was 7.4 ng/mL, the “Serum osteocalcin, Min” value (osteocalcin; 2 to 24 h, 56.5 μg single s.c.) was 3.2 ng/mL and the “Serum osteocalcin, Max” value (osteocalcin; [4]) was 12.2 ng/mL. The “Serum osteocalcin, Median” value (osteocalcin; [4]) was 8.1 ng/mL and the “Serum osteocalcin, Min” value (osteocalcin; [4]) was 4.6 ng/mL.
